Source: ChEMBL document CHEMBL3600383, “A new polyoxygenated cyclohexene and a new megastigmane glycoside from Uvaria grandiflora” (Bioorg Med Chem Lett, 2015)

Tests used:
Type in all cases: functional, cell-based
SW480 = assay: Cytotoxic activity against human SW480 cells assessed as inhibition of cell growth incubated for 48 hrs by SRB method; conditions: SW480, 48 h
Procedure, shortened: (§1)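 Sulforhodamine B growth-inhibition assay run as part of a panel of nine human cancer cell lines. Potency is reported as IC50 in µM.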

HepG2 = assay: Cytotoxic activity against human HepG2 cells assessed as inhibition of cell growth incubated for 48 hrs by SRB method; conditions: HepG2, 48 h; procedure, shortened: as §1
MDA-MB-231 = assay: Cytotoxic activity against human MDA-MB-231 cells assessed as inhibition of cell growth incubated for 48 hrs by SRB method; conditions: MDA-MB-231, 48 h; procedure, shortened: as §1
[1] = Cytotoxic activity against human MKN7 cells assessed as inhibition of cell growth incubated for 48 hrs by SRB method; conditions: MKN-7, 48 h; procedure, shortened: as §1
HL-60 = assay: Cytotoxic activity against human HL60 cells assessed as inhibition of cell growth incubated for 48 hrs by SRB method; conditions: HL-60, 48 h; procedure, shortened: as §1
LNCaP = assay: Cytotoxic activity against human LNCAP cells assessed as inhibition of cell growth incubated for 48 hrs by SRB method; procedure, shortened: as §1
Lu1 = assay: Cytotoxic activity against human Lu1 cells assessed as inhibition of cell growth incubated for 48 hrs by SRB method; conditions: Lu1, 48 h; procedure, shortened: as §1
KB = assay: Cytotoxic activity against human KB cells assessed as inhibition of cell growth incubated for 48 hrs by SRB method; procedure, shortened: as §1
SK-MEL-2 = assay: Cytotoxic activity against human SK-MEL-2 cells assessed as inhibition of cell growth incubated for 48 hrs by SRB method; conditions: SK-MEL-2, 48 h
Procedure, shortened: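 Sulforhodamine B growth-inhibition assay, run in parallel across a panel of nine human cancer cell lines. Potency is reported as IC50 in µM.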

| Structure (SMILES) | IC50 (SW480) [µM] | IC50 (HepG2) [µM] | IC50 (MDA-MB-231) [µM] | IC50 [1] [µM] | IC50 (HL-60) [µM] | IC50 (LNCaP) [µM] | IC50 (Lu1) [µM] | IC50 (KB) [µM] | IC50 (SK-MEL-2) [µM] |
| --- | --- | --- | --- | --- | --- | --- | --- | --- | --- |
| C[C@@H]1O[C@@H](O[C@H]2[C@H](O[C@H]3CO[C@@H](O[C@H]4CC[C@]5(C)[C@H]6CC[C@]78OC[C@@]9(CC[C@](C)(C=O)C[C@H]97)[C@H](O)C[C@@]8(C)[C@]6(C)CC[C@H]5C4(C)C)[C@H](O[C@@H]4O[C@H](CO)[C@@H](O)[C@H](O)[C@H]4O)[C@H]3O)O[C@H](CO)[C@@H](O)[C@@H]2O)[C@H](O)[C@H](O)[C@H]1O [ARDISIACRISPIN B] | 1.24 | 1.53 | 11.8 | 1.27 | 22.6 | 9.7 | 1.41 | 1.6 |  |
| O=C(OC[C@@]1(O)C(=O)C=C[C@@H](O)[C@@H]1O)c1ccccc1 | 11.3 | 13.1 | 64.1 | 8.63 | 6.22 | 45.4 | 4.68 | 13.3 | 3.63 |
| Cc1c2ccncc2c(C)c2c1[nH]c1ccccc12 [ELLIPTECINE] | 3.17 | 3.5 | 3.21 | 3.82 | 2.93 | 3.21 | 2.72 | 3.98 | 1.14 |
